Reference: ChEMBL document CHEMBL1137958, “2('),3(')-didehydro-2('),3(')-dideoxynucleosides are degraded to furfuryl alcohol under acidic conditions” (Bioorg Med Chem Lett, 2004)

system: not listed separately; assay: Cytotoxicity was determined in PBM cells, relative to RVT; assay type: functional, cell-based; settings: Homo sapiens, PBMC

Row | Structure (SMILES) | IC50
1 | C[C@@H]1C[C@@H]([C@H](O)CC2CC(=O)NC(=O)C2)C(=O)[C@@H](C)C1 [CYCLOHEXIMIDE] | 0.46 µM
2 | Cc1cn([C@H]2C[C@H](N=[N+]=[N-])[C@@H](CO)O2)c(=O)[nH]c1=O [ZIDOVUDINE] | > 100 µM
3 | Nc1nc(=O)n([C@@H]2C=C[C@H](CO)O2)cc1F [ELVUCITABINE] | > 100 µM
4 | Nc1nc(=O)[nH]cc1F [FLUCYTOSINE] | ≥ 100 µM
5 | Cc1c[nH]c(=O)[nH]c1=O [THYMINE] | > 100 µM
6 | OCc1ccco1 [FURFURYL ALCOHOL] | > 100 µM
7 | Nc1nc2[nH]cnc2c(=O)[nH]1 [GUANINE] | > 100 µM

system: CCRF-CEM; assay: Cytotoxicity was determined in CEM cells, relative to RVT; assay type: functional, cell-based; settings: Homo sapiens

Row | Structure (SMILES) | IC50
8 | C[C@@H]1C[C@@H]([C@H](O)CC2CC(=O)NC(=O)C2)C(=O)[C@@H](C)C1 [CYCLOHEXIMIDE] | 0.08 µM
9 | Nc1nc(=O)n([C@@H]2C=C[C@H](CO)O2)cc1F [ELVUCITABINE] | > 100 µM
10 | Nc1nc(=O)[nH]cc1F [FLUCYTOSINE] | > 100 µM
11 | Cc1c[nH]c(=O)[nH]c1=O [THYMINE] | > 100 µM
12 | OCc1ccco1 [FURFURYL ALCOHOL] | > 100 µM
13 | Nc1nc2[nH]cnc2c(=O)[nH]1 [GUANINE] | 64.3 µM

system: not listed separately; assay: The anti-HIV-1 activity was assayed in activated human peripheral blood mononuclear (PBM) cells, relative to RVT; assay type: functional; settings: not given

Row | Structure (SMILES) | EC50 | EC90
14 | Cc1cn([C@H]2C[C@H](N=[N+]=[N-])[C@@H](CO)O2)c(=O)[nH]c1=O [ZIDOVUDINE] | 2 nM | 20 nM
15 | Nc1nc(=O)n([C@@H]2C=C[C@H](CO)O2)cc1F [ELVUCITABINE] | 67 nM | 1900 nM
16 | OCc1ccco1 [FURFURYL ALCOHOL] | > 100000 nM | > 100000 nM

system: not listed separately; assay: Estimated half-life at 20 degree C in 0.05 M pH 2 NaH2PO4 buffer; assay type: ADME; settings: phosphate buffer
Method in brief: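 About 1 mg of nucleoside was dissolved in 0.05 M NaH2PO4 (pH 2.0) and stirred at ambient temperature for 24 h. Samples taken at 1 and 24 h were analysed by reverse-phase C18 HPLC, eluting with a gradient of 0.05 M triethylammonium bicarbonate to 70% acetonitrile. Half-life was estimated from the HPLC data, and TLC was run at 24 h.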

Row | half-life | Structure (SMILES)
17 | 41 min | Nc1nc(NC2CC2)c2ncn(C3C=CC(CO)O3)c2n1 (centres undefined)
18 | 45 min | Nc1nc(=O)n([C@@H]2C=C[C@H](CO)O2)cc1F [ELVUCITABINE]
19 | 50000 min | Cc1cn([C@H]2C=C[C@@H](CO)O2)c(=O)[nH]c1=O [STAVUDINE]
20 | < 2 min | Nc1nc(O)c2ncn(C3C=CC(CO)O3)c2n1 (centres undefined)

system: Vero; assay: Cytotoxicity was determined in Vero cells, relative to RVT; assay type: functional, cell-based; settings: Chlorocebus sabaeus

Row | Structure (SMILES) | IC50
21 | C[C@@H]1C[C@@H]([C@H](O)CC2CC(=O)NC(=O)C2)C(=O)[C@@H](C)C1 [CYCLOHEXIMIDE] | 0.53 µM
22 | Nc1nc(=O)n([C@@H]2C=C[C@H](CO)O2)cc1F [ELVUCITABINE] | > 100 µM
23 | Nc1nc(=O)[nH]cc1F [FLUCYTOSINE] | > 100 µM
24 | Cc1c[nH]c(=O)[nH]c1=O [THYMINE] | > 100 µM
25 | OCc1ccco1 [FURFURYL ALCOHOL] | > 100 µM
26 | Nc1nc2[nH]cnc2c(=O)[nH]1 [GUANINE] | 54.9 µM
